Experimental data reported in ChEMBL document CHEMBL5653613 (Mol Cancer Ther, 2013).
Activity calls are given as the source filed them. The rule behind the calls is not given here.

How the values were obtained:
MCF7 [1] = assay: Cytotoxicity against human MCF7 cells at 1 to 2.5 umol/L incubated for 72 hrs by MTS assay; assay type: functional, cell-based; conditions: dose 1-2.5 µmol/L
MCF7 [2] = assay: Induction of apoptosis in human MCF7 cells assessed as early cells at 5 umol/L incubated for 3 days by Annexin V/PI staining based flow cytometry (reference value: 0.1 %); assay type: functional; conditions: dose 5 µmol/L; time 3 day; at 5 µM
T47D [3] = assay: Induction of apoptosis in human T47D cells assessed as necrotic cells at 5 umol/L incubated for 3 days by Annexin V/PI staining based flow cytometry (reference value: 0.6 %); assay type: functional; conditions: dose 5 µmol/L; time 3 day; at 5 µM
T47D [4] = assay: Induction of polyploidy in human T47D cells at 1 umol/L incubated for 72 hrs by microscopic analysis relative to control; assay type: functional; conditions: dose 1 µmol/L, at 1 µM
In short: (§1)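 Cells stained with Hema-3 and photographed under a light microscope with CCD camera. Polyploid cells scored as percent of the population.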

ZR-75-1 [5] = assay: Induction of polyploidy in human ZR-75-1 cells at 5 umol/L incubated for 72 hrs by microscopic analysis relative to control; assay type: functional; conditions: dose 5 µmol/L, at 5 µM; in short: as §1
ZR-75-1 [6] = assay: Induction of polyploidy in human ZR-75-1 cells at 5 umol/L by microscopic analysis; assay type: functional, cell-based; conditions: dose 5.0 µmol/L, time 72.0 hrs, TDE = time-dependent effect
ZR-75-1 [7] = assay: Induction of polyploidy in human ZR-75-1 cells at 5 uM incubated for 72 hrs by microscopic analysis; assay type: functional, cell-based; in short: as §1
MCF7 [8] = assay: Induction of polyploidy in human MCF7 cells at 5 uM incubated for 72 hrs by microscopic analysis; assay type: functional, cell-based; in short: as §1
T47D [9] = assay: Induction of polyploidy in human T47D cells with RON-/- at 5 umol/L incubated for 72 hrs by microscopic analysis (reference value: 83.5 %); assay type: functional; conditions: dose 5 µmol/L, at 5 µM
In short: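 Cells (2 106 per 60-mm dish) transiently transfected for 48 hours with 1 nmol/L scrambled or RON-specific siRNA, with knockdown confirmed by anti-RON Western blot. […] Polyploidy monitored and photographed by microscopy, with untransfected and scrambled-siRNA cells as comparators.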

T47D [10] = assay: Inhibition of cell proliferation of human T47D cells with RON-/- at 5 umol/L incubated for 72 hrs followed by media replacement without compound measured upto 10 days by microscopic analysis; assay type: functional, cell-based; conditions: dose 5.0 µmol/L
ZR-75-1 [11] = assay: Inhibition of cell proliferation of human ZR-75-1 cells with RON-/- at 5 umol/L incubated for 72 hrs followed by media replacement without compound measured upto 10 days by microscopic analysis; assay type: functional, cell-based; conditions: dose 5.0 µmol/L
MCF7 [12] = assay: Induction of polyploidy in human MCF7 cells assessed as cells with 2N chromosome contents at 5 uM incubated for 24 hrs by PI staining based flow cytometry (reference value: 52); assay type: functional
MCF7 [13] = assay: Induction of polyploidy in human MCF7 cells assessed as cells with 4N chromosome contents at 5 uM incubated for 24 hrs by PI staining based flow cytometry (reference value: 36); assay type: functional
MCF7 [14] = assay: Induction of polyploidy in human MCF7 cells assessed as cells with 2N chromosome contents at 5 uM incubated for 48 hrs by PI staining based flow cytometry (reference value: 52); assay type: functional
MCF7 [15] = assay: Induction of polyploidy in human MCF7 cells assessed as cells with 8N chromosome contents at 5 uM incubated for 48 hrs by PI staining based flow cytometry (reference value: 0); assay type: functional
MCF7 [16] = assay: Induction of polyploidy in human MCF7 cells assessed as cells with 16N chromosome contents at 5 uM incubated for 48 hrs by PI staining based flow cytometry (reference value: 0); assay type: functional
T47D [17] = assay: Induction of polyploidy in human T47D cells assessed as cells with 2N chromosome contents at 5 uM incubated for 24 hrs by PI staining based flow cytometry (reference value: 48); assay type: functional
T47D [18] = assay: Induction of polyploidy in human T47D cells assessed as cells with 16N chromosome contents at 5 uM incubated for 48 hrs by PI staining based flow cytometry (reference value: 0); assay type: functional
T47D [19] = assay: Induction of polyploidy in human T47D cells assessed as cells with 2N chromosome contents at 5 uM incubated for 72 hrs by PI staining based flow cytometry (reference value: 48); assay type: functional
ZR-75-1 [20] = assay: Induction of polyploidy in human ZR-75-1 cells assessed as cells with 16N chromosome contents at 5 uM incubated for 24 hrs by PI staining based flow cytometry (reference value: 0); assay type: functional
ZR-75-1 [21] = assay: Induction of polyploidy in human ZR-75-1 cells assessed as cells with 16N chromosome contents at 5 uM incubated for 72 hrs by PI staining based flow cytometry (reference value: 0); assay type: functional
T47D [22] = assay: Disruption of microtubule dynamics in human T47D cells assessed as absence of functional bipolar spindle assembly at 5 umol/L incubated for 24 hrs by immunofluorescence staining based analysis; assay type: cell-based; conditions: dose 5.0 µmol/L
In short: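 T-47D cells (1 × 10^6/dish) in RPMI-1640 with 5% FBS were treated with or without 5 µmol/L for 24, 48 and 72 h. Cells were fixed in cold acetone and stained with mouse anti-α-tubulin or anti-γ-tubulin, then an FITC anti-mouse IgG secondary, plus DAPI. Fluorescence microscopy, 200× magnification.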

T47D [23] = assay: Induction of cell cycle arrest at telophase in human T47D cells at 5 umol/L preincubated for 24 hrs followed by extensive compound washout and subsequent culturing in compound-free media measured upto 120 mins by immunofluorescence staining based analysis; assay type: functional; conditions: dose 5.0 µmol/L
In short: (§2)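 T-47D cells were treated at 37°C with 5 µmol/L for 24 h, washed extensively, then cultured in DMEM with 10% FBS for 30, 60 and 120 min. α- and γ-tubulin were detected by immunofluorescence with DAPI, imaged at 400×. The control was a 24 h preincubation with 5 µmol/L RO-3306. One of 2 experiments.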

T47D [24] = assay: Induction of cell cycle arrest at cytokinesis in human T47D cells at 5 umol/L preincubated for 24 hrs followed by extensive compound washout and subsequent culturing in compound-free media measured upto 120 mins by immunofluorescence staining based analysis; assay type: functional; conditions: dose 5.0 µmol/L; in short: as §2
T47D [25] = assay: Induction of cell cycle arrest at metaphase in human T47D cells assessed as disorganization of multipolar mitotic spindles at 5 umol/L preincubated for 24 hrs followed by extensive compound washout and subsequent culturing in compound-free media measured upto 3 days by immunofluorescence staining based analysis; assay type: functional; conditions: dose 5.0 µmol/L
MCF7 [26] = assay: Downregulation of histone H3 expression in human MCF7 cells at 5 umol/L incubated upto 72 hrs by Western blot analysis; assay type: functional, cell-based; conditions: dose 5.0 µmol/L
In short: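 Cells were treated with 5 µmol/L for 0, 24, 48 and 72 h. Lysates were immunoblotted for AURK-B, phospho-Ser10 histone H3 and total histone H3, with β-actin reprobe as the loading control. Detection by enhanced chemiluminescence.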

[27] = Effect on paclitaxel resistance in human T47D cells with compound-induced polyploidy assessed as change in paclitaxel-induced cytotoxicity by measuring increase in paclitaxel IC50 at 5 umol/L preincubated for 72 hrs followed by compound washout and subsequent paclitaxel treatment for 72 hrs by MTS assay; assay type: functional, cell-based
[28] = Effect on doxorubicin resistance in human ZR-75-1 cells with compound-induced polyploidy assessed as change in doxorubicin-induced cytotoxicity by measuring increase in DOX IC50 at 5 umol/L preincubated for 72 hrs followed by compound washout and subsequent doxorubicin treatment for 72 hrs by MTS assay; assay type: functional, cell-based
[29] = Effect on cisplatin resistance in human ZR-75-1 cells with compound-induced polyploidy assessed as change in cisplatin-induced cytotoxicity by measuring increase in cisplatin IC50 at 5 umol/L preincubated for 72 hrs followed by compound washout and subsequent cisplatin treatment for 72 hrs by MTS assay; assay type: functional, cell-based

SMILES: CCOc1ccn(-c2ccc(F)cc2)c(=O)c1C(=O)Nc1ccc(Oc2ccnc(N)c2Cl)c(F)c1 [BMS-777607]
- Activity (MCF7 [1]): inactive
- Activity (MCF7 [2]): 0.2%
- Activity (T47D [3]): 2.4%
- Activity (T47D [4]): 14%
- Activity (ZR-75-1 [5]): 82%
- Activity (ZR-75-1 [6]): Tde
- Activity (ZR-75-1 [7]): Active
- Activity (MCF7 [8]): Active
- Activity (T47D [9]): 79.4%
- inhibition (T47D [10]): inactive
- inhibition (ZR-75-1 [11]): inactive
- Activity (MCF7 [12]): 15.5
- Activity (MCF7 [13]): 45.5
- Activity (MCF7 [14]): 12
- Activity (MCF7 [15]): 25.5
- Activity (MCF7 [16]): 0
- Activity (T47D [17]): 7.5
- Activity (T47D [18]): 18.5
- Activity (T47D [19]): 7.5
- Activity (ZR-75-1 [20]): 5
- Activity (ZR-75-1 [21]): 32
- Activity (T47D [22]): Active
- Activity (T47D [23]): Active
- Activity (T47D [24]): Active
- Activity (T47D [25]): Active
- Activity (MCF7 [26]): inactive
- IC50 [27]: 0.0316 µM
- IC50 [28]: 1.18 µM
- IC50 [29]: 0.0034 µM
